# Laboratory results from ChEMBL document CHEMBL1240409, “Design, synthesis and evaluation of (E)-alpha-benzylthio chalcones as novel inhibitors of BCR-ABL kinase” (Bioorg Med Chem, 2010).
# Columns and labels:
# K562 = test: Growth inhibition of human K562 cells expressing p210Bcr/Abl after 96 hrs by trypan blue exclusion assay; assay type: functional, cell-based; conditions: K562, 96 h
# Summary of the method: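 K562 cells were kept in RPMI with 10% FBS and penicillin–streptomycin at 37 °C under 5% CO2. Cells were seeded at 1 × 10^5 cells/mL with a range of compound concentrations, using DMSO as the negative control. After 96 h, viability was counted by Trypan blue exclusion and expressed as percent of DMSO control to derive GI50.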
# DU-145 = test: Growth inhibition of human DU145 cells after 96 hrs by trypan blue exclusion assay; assay type: functional; conditions: DU-145, 96 h
Compound,GI50 (K562) [µM],GI50 (DU-145) [µM]
COc1ccc(/C=C(/SCc2ccc(F)cc2)C(=O)c2ccc(Cl)cc2)c(OC)c1OC,10,10
O=C(/C(=C\c1ccc(F)cc1C(F)(F)F)S(=O)(=O)Cc1ccc(Cl)c(Cl)c1)c1ccc(Cl)cc1,1,1
Cc1ccc(C)c(/C=C(\C(=O)c2ccc(Cl)cc2)S(=O)(=O)Cc2ccc(Cl)cc2)c1,10,10
O=C(/C(=C\c1ccc(Br)cc1)S(=O)(=O)c1ccccc1Br)c1ccc(Br)cc1,1,1
COc1ccc(S(=O)(=O)/C(=C/c2ccc(Br)cc2)C(=O)c2ccc(Br)cc2)cc1,6,6
COc1ccccc1/C=C(\C(=O)c1ccc(Cl)cc1)S(=O)(=O)c1ccc(Br)cc1,10,10
O=C(/C(=C\c1ccc(Br)cc1)SCc1ccc(Cl)cc1)c1ccc(Cl)cc1,1,1
O=C(/C(=C\c1ccc([N+](=O)[O-])c(O)c1)Sc1c(F)c(F)c(F)c(F)c1F)c1ccc(Br)cc1,1,10
COc1ccc(/C=C(/SCc2ccc(F)cc2)C(=O)c2ccc(Br)cc2)cc1,1,50
Nc1ccc(/C=C(/SCc2ccc(F)cc2)C(=O)c2ccc(C(=O)O)cc2)cc1[N+](=O)[O-],10,10
Cc1ccc(CS(=O)(=O)/C(=C/c2sccc2C)C(=O)c2ccc(Cl)cc2)cc1,25,25
Cc1ccc(CS(=O)(=O)/C(=C/c2ccccc2OCc2ccccc2)C(=O)c2ccc(Cl)cc2)cc1,1,1
Nc1c(Br)cc(Br)cc1/C=C(\C(=O)c1ccc(Br)cc1)S(=O)(=O)c1ccc(Br)cc1,25,25
COc1ccc(S/C(=C/c2ccc(C)s2)C(=O)c2ccc(Cl)cc2)cc1,50,50
Cc1ccc(S/C(=C/c2ccc(C)s2)C(=O)c2ccc(Br)cc2)cc1,50,> 100
COc1ccccc1/C=C(\C(=O)c1ccc(Cl)cc1)S(=O)(=O)Cc1ccc(Cl)cc1,25,25
O=C(/C(=C\c1ccc(O)c(C(=O)O)c1)SCc1ccc(Br)cc1)c1ccc(Br)cc1,25,10
Cc1ccc(S(=O)(=O)/C(=C/c2ccc(C)s2)C(=O)c2ccc(Br)cc2)cc1,50,25
COc1cc(C(=O)/C(=C\c2ccc(O)c([N+](=O)[O-])c2)SCc2ccc(Br)cc2)cc(OC)c1OC,1,1
O=C(C(=Cc1ccc(I)cc1)S(=O)(=O)Cc1ccc(I)cc1)c1ccc(Br)cc1,> 50,20
O=C(/C(=C\c1ccc(O)cc1)SCc1ccc(F)cc1)c1ccc(Cl)cc1,10,25
CCOc1ccc(/C=C(\C(=O)c2ccc(Cl)cc2)S(=O)(=O)c2ccc(C)cc2)cc1OC,1,1
COc1cc(OC)c(/C=C(\C(=O)c2ccc(Br)cc2)S(=O)(=O)c2ccc(Br)cc2)c(OC)c1,> 100,> 100
COc1cc(OC)c(C=C(SCc2ccccc2Cl)C(=O)c2ccc(Cl)cc2)c(OC)c1,10,25
O=C(/C(=C\c1ccc(O)c([N+](=O)[O-])c1)S(=O)(=O)Cc1ccc(Br)cc1)c1c(F)c(F)c(F)c(F)c1F,50,50
O=C(/C(=C\c1ccc(F)cc1Cl)S(=O)(=O)c1ccc(Br)cc1)c1ccc(Br)cc1,25,50
O=C(/C(=C\c1ccc(Br)cc1)S(=O)(=O)c1ccc(Br)cc1)c1ccc(Br)cc1,10,10

Compound,GI50 (K562) [µM],GI50 (DU-145) [µM]
COc1ccccc1/C=C(/SCc1ccc(Cl)cc1)C(=O)c1ccc(Cl)cc1,1,1
O=C(/C(=C\c1ccc(F)c([N+](=O)[O-])c1)SCc1ccc(F)cc1)c1ccc(SCc2ccc(F)cc2)c([N+](=O)[O-])c1,1,25
O=C(/C(=C\c1ccc(O)cc1O)Sc1ccccc1Br)c1ccc(Br)cc1,50,50
COc1ccc2[nH]cc(/C=C(/Sc3ccc(Br)cc3)C(=O)c3ccc(Br)cc3)c2c1,10,10
O=C(/C(=C\c1ccc(OCc2ccccc2)cc1)SCc1cccc(Cl)c1)c1ccc(Br)cc1,1,1
COc1cc(/C=C(/Sc2ccc(Br)cc2)C(=O)c2ccc(Br)cc2)ccc1F,1,10
COc1ccccc1/C=C(/SCc1ccc(Cl)c(Cl)c1)C(=O)c1ccc(Cl)cc1,10,10
Cc1ccc(S/C(=C/c2cc(Cl)cc(Cl)c2Cl)C(=O)c2ccc(Cl)cc2)cc1,50,50
O=C(/C(=C\c1ccc(O)c([N+](=O)[O-])c1)SCc1ccc(Br)cc1)c1ccc([N+](=O)[O-])cc1,10,10
COc1cc(OC)c(/C=C(/SCc2ccc(F)cc2)C(=O)c2ccc(Cl)cc2)c(OC)c1,10,10
COc1ccc(C(=O)C(=Cc2ccc(Br)cc2)S(=O)(=O)Cc2ccc(Br)cc2)cc1,1,1
O=C(/C(=C\c1ccc(Cl)cc1)SCc1ccc(Cl)cc1)c1ccccc1Cl,1,30
Cc1ccc(CS/C(=C/c2ccc(Br)cc2)C(=O)c2ccc(Cl)cc2)cc1,1,10
O=C(/C(=C\c1ccc(O)c(Br)c1)Sc1ccc(Br)cc1)c1c(F)c(F)c(F)c(F)c1F,1,1
COc1ccc(/C=C(/Sc2ccccc2Cl)C(=O)c2ccc(Cl)cc2)c(OC)c1OC,1,10
O=C(/C(=C\c1ccc(OCc2ccccc2)cc1)SCc1ccc(Cl)cc1Cl)c1ccc(Cl)cc1,1,1
COc1ccccc1/C=C(\C(=O)c1ccc(Cl)cc1)S(=O)(=O)c1ccc(C)cc1,1,1
O=C(/C(=C\c1cc(Br)c(O)c(Br)c1)SCc1ccc(Br)cc1)c1ccc(Br)cc1,10,1
COc1cc(OC)c(/C=C(\C(=O)c2ccc(Br)cc2)S(=O)(=O)c2ccc(C)cc2)c(OC)c1,> 100,> 100
CCOc1ccc(/C=C(/SCc2ccc(F)cc2)C(=O)c2ccc(Cl)cc2)cc1OC,1,1
Cc1cc(C)cc(/C=C(\C(=O)c2ccc(Br)cc2)S(=O)(=O)Cc2ccc(F)cc2)c1,10,10
Cc1ccc(S/C(=C/c2ccc(N(C)C)cc2)C(=O)c2ccc(Cl)cc2)cc1,> 100,> 100
COc1cc(OC)c(/C=C(\C(=O)c2ccc(Cl)cc2)S(=O)(=O)c2ccc(C)cc2)c(OC)c1,10,25
Cc1ccc(CS/C(=C/c2ccc(F)cc2C(F)(F)F)C(=O)c2ccc(Cl)cc2)cc1,50,50
Cc1ccc(/C=C(/SCc2ccc(Cl)cc2Cl)C(=O)c2ccc(Cl)cc2)s1,50,50
Cc1ccc(S/C(=C/c2cnc3ccccc3c2)C(=O)c2ccc(Cl)cc2)cc1,> 100,> 100
COc1ccc(/C=C(/Sc2ccc(C)cc2)C(=O)c2ccc(Cl)cc2)cc1O,1,1
